Measured values reported in article PMC2095803 (Nucleic Acids Research, 2007).
Blank lines part the entries; values can stand above or below the compound they belong to.

What was measured:
[1] = target: T1, Vent(exo−) DNA polymerase (Thermococcus litoralis, UniProt P30317, D141A/E143A); details: screening with eight different DNA polymerases; cited from earlier work
T1 sequence (P30317 with tags, fused parts or gaps D141A/E143A): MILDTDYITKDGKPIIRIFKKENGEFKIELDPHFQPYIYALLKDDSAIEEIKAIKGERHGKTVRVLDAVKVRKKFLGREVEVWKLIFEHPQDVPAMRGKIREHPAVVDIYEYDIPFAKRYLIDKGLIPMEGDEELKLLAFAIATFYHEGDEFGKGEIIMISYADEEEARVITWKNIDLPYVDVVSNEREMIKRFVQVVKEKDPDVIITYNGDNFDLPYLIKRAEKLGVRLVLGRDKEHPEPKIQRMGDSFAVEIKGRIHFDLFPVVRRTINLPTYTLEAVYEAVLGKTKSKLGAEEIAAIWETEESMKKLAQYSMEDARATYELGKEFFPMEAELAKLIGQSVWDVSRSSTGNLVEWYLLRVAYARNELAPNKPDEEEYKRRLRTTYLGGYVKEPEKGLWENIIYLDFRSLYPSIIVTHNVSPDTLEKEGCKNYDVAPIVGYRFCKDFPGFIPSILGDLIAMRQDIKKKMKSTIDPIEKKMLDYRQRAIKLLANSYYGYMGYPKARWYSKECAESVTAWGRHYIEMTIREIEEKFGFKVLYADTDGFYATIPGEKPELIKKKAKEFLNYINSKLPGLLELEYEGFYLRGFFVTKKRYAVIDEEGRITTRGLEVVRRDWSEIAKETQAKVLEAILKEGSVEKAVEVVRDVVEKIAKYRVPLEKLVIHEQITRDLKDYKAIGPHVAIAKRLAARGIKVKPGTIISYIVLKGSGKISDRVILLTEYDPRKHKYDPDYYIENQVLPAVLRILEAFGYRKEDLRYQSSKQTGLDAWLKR

[2] = UV deprotection studies of 5′-O-TBS derivatives; assay type: physicochemical; details: for DT1/2 (deprotection half-life time) at 302 nm / DT1/2 (deprotection half-life time) at 365 nm: 1 mM in methanol, 0.5 mW transilluminator, triplicate
Summary of the method: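 The test compound, in methanol at 1 mM in a scintillation vial, was irradiated with a 0.5 mW transilluminator at 302 or 365 nm. Aliquots taken at time intervals went to reverse-phase HPLC to follow loss of starting material and appearance of the deprotected product (loss of the 2-nitrobenzyl group). DT1/2 is the time at 50% deprotection, read from kinetic plots. Each compound was run in triplicate.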

[3] = target: T2, Bst DNA polymerase (Geobacillus stearothermophilus, UniProt P52026); assay: Oligonucleotide template assay; assay type: biochemical, Bacillus stearothermophilus; details: for Incorporation: Bst, five-base poly-thymidine template, high concentrations (100 μM)
T2 sequence (P52026 289-876 limits assumed): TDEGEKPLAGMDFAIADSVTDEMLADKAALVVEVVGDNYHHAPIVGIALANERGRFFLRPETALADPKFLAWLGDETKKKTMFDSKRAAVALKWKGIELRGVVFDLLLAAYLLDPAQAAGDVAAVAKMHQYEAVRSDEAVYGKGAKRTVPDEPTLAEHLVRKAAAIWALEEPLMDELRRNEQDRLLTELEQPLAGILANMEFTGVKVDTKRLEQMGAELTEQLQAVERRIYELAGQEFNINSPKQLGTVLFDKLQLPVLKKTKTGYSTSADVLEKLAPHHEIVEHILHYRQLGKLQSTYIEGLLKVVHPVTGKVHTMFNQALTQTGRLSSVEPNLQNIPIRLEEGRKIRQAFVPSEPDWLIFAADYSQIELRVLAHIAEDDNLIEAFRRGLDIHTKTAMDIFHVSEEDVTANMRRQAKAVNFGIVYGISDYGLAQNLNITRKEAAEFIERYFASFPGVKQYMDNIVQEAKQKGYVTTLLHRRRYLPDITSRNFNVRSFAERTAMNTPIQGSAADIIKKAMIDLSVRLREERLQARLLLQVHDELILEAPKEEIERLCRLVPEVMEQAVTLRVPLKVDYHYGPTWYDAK

[4] = target: T1, Vent(exo−) DNA polymerase; assay: PEP; assay type: biochemical
[5] = target: T3, DeepVent(exo−) DNA polymerase (Pyrococcus sp. GB-D, UniProt Q51334, D141A/E143A); assay: PEP; assay type: biochemical, Pyrococcus species GB-D
T3 sequence (Q51334 with tags, fused parts or gaps D141A/E143A): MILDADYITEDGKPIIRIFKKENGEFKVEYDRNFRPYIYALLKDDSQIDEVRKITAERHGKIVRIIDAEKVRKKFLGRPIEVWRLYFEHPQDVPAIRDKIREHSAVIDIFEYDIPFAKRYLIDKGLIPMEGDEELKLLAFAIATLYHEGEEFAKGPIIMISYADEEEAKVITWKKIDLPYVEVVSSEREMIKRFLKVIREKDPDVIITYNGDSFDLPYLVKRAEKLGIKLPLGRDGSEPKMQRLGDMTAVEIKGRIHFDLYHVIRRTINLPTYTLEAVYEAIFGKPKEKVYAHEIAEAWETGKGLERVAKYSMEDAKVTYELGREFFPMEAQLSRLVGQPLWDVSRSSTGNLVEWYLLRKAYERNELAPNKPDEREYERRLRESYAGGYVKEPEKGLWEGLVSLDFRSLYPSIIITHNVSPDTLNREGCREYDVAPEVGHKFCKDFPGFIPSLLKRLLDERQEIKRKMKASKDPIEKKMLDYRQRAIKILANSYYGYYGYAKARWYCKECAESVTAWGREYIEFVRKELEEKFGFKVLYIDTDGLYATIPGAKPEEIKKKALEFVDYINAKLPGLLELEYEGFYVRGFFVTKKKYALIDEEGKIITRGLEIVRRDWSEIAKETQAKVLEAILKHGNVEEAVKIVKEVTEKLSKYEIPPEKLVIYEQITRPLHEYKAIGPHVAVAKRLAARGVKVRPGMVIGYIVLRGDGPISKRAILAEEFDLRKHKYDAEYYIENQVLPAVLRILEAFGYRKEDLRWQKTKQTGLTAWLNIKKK

[6] = target: T2, Bst DNA polymerase; assay: PEP; assay type: biochemical, Bacillus stearothermophilus

SMILES: C=CCO[C@H]1C[C@H](n2cnc3c(N)ncnc32)O[C@@H]1COP(=O)(O)OP(=O)(O)OP(=O)(O)O [3′-O-allyl-dATP]
- Activity as polymerase substrate [1]: limited activity at high micromolar concentrations

SMILES: CC(C)(C)[Si](C)(C)OC[C@H]1O[C@@H](n2cnc3c(N)ncnc32)C[C@@H]1OCc1ccccc1[N+](=O)[O-] [Compound Ib, 5’-O-tert-Butyldimethylsilyl-3’-O-(2-nitrobenzyl)-2’-deoxyadenosine]
- DT1/2 (deprotection half-life time) at 302 nm [2]: 1 min
- DT1/2 (deprotection half-life time) at 365 nm [2]: 2.53 min

SMILES: CC(C)(C)[Si](C)(C)OC[C@H]1O[C@@H](n2cnc3c(NCc4ccccc4[N+](=O)[O-])ncnc32)C[C@@H]1O [IIIb, N^6-(2-Nitrobenzyl)-5’-O-tert-butyldimethylsilyl-2’-deoxyadenosine]
- DT1/2 (deprotection half-life time) at 302 nm [2]: 0.767 min
- DT1/2 (deprotection half-life time) at 365 nm [2]: 2.4 min

SMILES: Nc1ncnc2c1ncn2[C@H]1C[C@H](O)[C@@H](COP(=O)(O)OP(=O)(O)OP(=O)(O)O)O1 [dATP, 2′-Deoxyadenosine triphosphate]
- IC50 [4]: 1.6 ± 0.2 nM
- IC50 [5]: 2.8 ± 0.2 nM
- IC50 [6]: 1.2 ± 0.1 nM

Other lines, results leading:

- Deprotection rate relative to compound Ib ([2]; faster than Ib at both deprotection wavelengths (302 and 365 nm)): approximately 3 fold
SMILES: CC(C)(C)[Si](C)(C)OC[C@H]1O[C@@H](n2cnc3c(N(Cc4ccccc4[N+](=O)[O-])Cc4ccccc4[N+](=O)[O-])ncnc32)C[C@@H]1O [IIb, N^6, N^6-Bis-(2-nitrobenzyl)-5’-O-tert-butyldimethylsilyl-2’deoxyadenosine]

- Activity by DNA polymerase incorporation assays [3]: inactive
- Incorporation [3]: did not show significant incorporation
SMILES: O=[N+]([O-])c1ccccc1CN(Cc1ccccc1[N+](=O)[O-])c1ncnc2c1ncn2[C@H]1C[C@H](O)[C@@H](COP(=O)(O)OP(=O)(O)OP(=O)(O)O)O1 [IIc, N^6, N^6-Bis-(2-nitrobenzyl)-2’-deoxyadenosine-5’-triphosphate]

- Activity by DNA polymerase incorporation assays [3]: inactive
- Incorporation [3]: did not show significant incorporation
SMILES: Nc1ncnc2c1ncn2[C@H]1C[C@H](OCc2ccccc2[N+](=O)[O-])[C@@H](COP(=O)(O)OP(=O)(O)OP(=O)(O)O)O1 [Ic, 3’-O-(2-Nitrobenzyl)-2’-deoxyadenosine-5’-triphosphate]
